Data published in ChEMBL document CHEMBL1134794, “Discovery of inhibitors of cell adhesion molecule expression in human endothelial cells. 1. Selective inhibition of ICAM-1 and E-selectin expression” (J Med Chem, 2001).
pIC50: −log10 of the molar value. Values after ≈ are worked out from the molar mass of the structure shown.

Tests used:
[1] = In vitro cellular toxicity against human umbilical vein endothelial cells (HUVEC) in MTS assay; format: cell-based
[2] = Mean plasma concentration measured in rat; format: ADME, organism-based
How it was run: (§1)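 Rats given a single oral dose of 5 mg/kg, no intravenous arm. Plasma drug concentrations followed over time and analysed by HPLC. Values are means (±SEM, n=3).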

[3] = Area under curve against time (0-8 hr) in rat; format: ADME, organism-based; design: time < 8 hr; conditions: in vivo; how it was run: as §1
[4] = Maximum time taken to reach mean plasma concentration, measured in rat; format: ADME, organism-based; how it was run: as §1
[5] = Aqueous solubility was determined at pH 7.4; format: physicochemical; conditions: buffer
How it was run: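 Solubility determined in 0.05 M NaH₂PO₄ buffer at pH 7.4.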

[6] = Half-life was measured in rat; format: ADME, organism-based; conditions: in vivo; how it was run: as §1

`NC(=O)c1cc2c(Sc3ccccn3)cncc2s1` showed a pIC50 [1] of less than 4.00.

Molecule `CCc1cc2c(SCc3ccccc3)ncnc2s1` has a pIC50 [1] of less than 4.00.

With `Cc1ccc(Sc2cncc3sc(C(=N)S)cc23)cc1` the pIC50 [1] was 4.29.

With `Cc1ccc(Sc2cncc3sccc23)cc1` the pIC50 [1] was 5.24.

`Cc1ccc(Sc2cncc3sc(C(N)=O)cc23)cc1C` gave a pIC50 [1] of less than 4.00.

In the case of `CCc1cc2c(Sc3nnc(C)s3)ncnc2s1`, the pIC50 [1] was 4.29.

`Cc1ccc(Sc2cncc3sc(C(N)=O)cc23)cc1` showed a Cmax [2] of 78 ng/mL, an AUC at 8 h [3] of 131 ng·h/mL and a pIC50 [1] of 3.82. It also gave a Tmax [4] of 15 min, a solubility [5] of 400 µg/mL (≈ 1330 µM) and a half-life [6] of 60 min.

Work on `Cc1ccc(Sc2ccnc3sc(C(N)=O)cc23)cc1` yielded a pIC50 [1] of 4.36.

For `CCc1cc2c(Cl)ncnc2s1`, the pIC50 [1] was less than 4.00.

For `Cc1cccc(Sc2cncc3sc(C(N)=O)cc23)c1`, the pIC50 [1] was 4.02.

`Cc1ccc(Sc2cncc3sc(C(=O)NN)cc23)cc1` gave a pIC50 [1] of 4.09.

For `CCc1cc2c(O)ncnc2s1`, the pIC50 [1] was less than 4.00.

Work on `CCc1cc2c(Sc3nnc(N)s3)ncnc2s1` yielded a pIC50 [1] of 4.02.

With `Cc1ccc(Sc2cncc3sc(/C=N/OCC(=O)O)cc23)cc1` the pIC50 [1] was 4.08.

For `Cc1ccc([S+]([O-])c2cncc3sc(C(N)=O)cc23)cc1` (centres undefined), the Cmax [2] was 476 ng/mL, the AUC at 8 h [3] was 1240 ng·h/mL and the Tmax [4] was 25.2 min.

`Cc1ccc(Sc2cncc3sc(C(=O)O)cc23)cc1` showed a Cmax [2] of 751 ng/mL, an AUC at 8 h [3] of 2950 ng·h/mL and a Tmax [4] of 19.8 min.

In the case of `CCc1cc2c(NCc3ccccc3)ncnc2s1`, the pIC50 [1] was 4.14.

`NC(=O)c1cc2c(Sc3ccc(C(F)(F)F)cc3)cncc2s1` gave a pIC50 [1] of 4.02.

`Cc1ccc(Sc2cncc3sc(C(=O)NCCCN4CCOCC4)cc23)cc1` showed a pIC50 [1] of 4.17.

Work on `Cc1ccc(Sc2cncc3sc(C(N)=O)cc23)c(C)c1` yielded a pIC50 [1] of less than 5.00.
